Laboratory results from ChEMBL document CHEMBL4342502, “Synthesis and Antichlamydial Activity of Molecules Based on Dysregulators of Cylindrical Proteases” (J Med Chem, 2020).
Active and inactive are the calls of the source. The calls are words filed in the database; no cut-off is given here.

Key:
[1] = test system: Chlamydia trachomatis; assay: Anti-chlamydial activity against Chlamydia trachomatis Serovar LGV-L2 infected in Hep2 cells assessed as reduction in chlamydial inclusion growth by measuring appearance of small and irregular inclusions at 128 ug/ml treated at 8 hrs post-infection and 24 hrs later re-infecting fresh Hep2 cells monolayer with infected cells and measured at 24 hrs post re-infection by immunofluorescence staining based microscopy analysis; format: functional, organism-based
Outline: (§1)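 HEp-2 cells in DMEM with 10% FBS, infected with C. trachomatis L2 at MOI 1. Compounds added 8 hpi in triplicate; DMSO stocks at 50 mg/mL. At 24 hpi lysates collected in sucrose storage medium, frozen at −80 °C, and used to infect fresh HEp-2 monolayers in 10-fold dilutions. After 24 h, stained with goat anti-MOMP and Alexa488 secondary. Inclusions counted in 15 fields at 20x; IFU = mean count per field corrected for dilution.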

[2] = test system: Chlamydia trachomatis; assay: (§2) Anti-Chlamydial activity against Chlamydia trachomatis Serovar LGV-L2 infected in Hep2 cells assessed as reduction in size and number of chlamydial inclusion at 1 ug/ml treated at 8 hrs post-infection and 24 hrs later re-infecting fresh Hep2 cells monolayer with infected cells and measured at 24 hrs post re-infection by immunofluorescence staining based microscopy analysis; format: functional, organism-based; outline: as §1
[3] = test system: Chlamydia trachomatis; assay: Anti-chlamydial activity against Chlamydia trachomatis Serovar LGV-L2 infected in Hep2 cells assessed as inhibition of chlamydial inclusion at 50 ug/ml treated at 8 hrs post infection and measured at 24 hrs post-infection by immunofluorescence assay; format: functional, organism-based
Outline: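 HEp-2 cells infected with C. trachomatis serovar L2. Compounds at 50 μg/mL added 8 hpi; inclusion number and size assessed by immunofluorescence at 24 hpi against untreated cells. Cell morphology and viability checked by phase-contrast microscopy.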

[4] = test system: Haemophilus influenzae; assay: Antimicrobial activity against Haemophilus influenzae H2192 assessed as bacterial growth inhibition measured after 18 to 20 hrs; format: functional
[5] = test system: Neisseria meningitidis; assay: Antimicrobial activity against Neisseria meningitidis MC58 assessed as bacterial growth inhibition measured after 18 to 20 hrs; format: functional
[6] = test system: HEp-2; assay: Toxicity in human Hep2 cells infected with Chlamydia trachomatis Serovar LGV-L2 assessed as cell morphology at 50 ug/ml treated at 8 hrs post-infection and measured at 24 hrs post-infection by phase contrast microscopy; format: cell-based
Outline: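 HEp-2 cells grown in DMEM with 2% L-glutamine and 10% FBS at 37 °C, infected with C. trachomatis serovar L2. Compound at 50 μg/mL added 8 h post-infection, then incubated 16 h more (24 h total). Cell morphology and viability checked by phase-contrast microscopy alongside untreated infected cells.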

[7] = test system: Chlamydia trachomatis; assay: as §2, with “4” for “1”; format: functional, organism-based; outline: as §1

In the case of CN[C@@H]1[C@H](O)[C@H](NC)[C@H]2O[C@@]3(O)C(=O)C[C@@H](C)O[C@H]3O[C@@H]2[C@H]1O, the inhibition [1] is reported as “Active”.

In the case of C[C@H]1c2cccc(O)c2C(=O)C2=C(O)[C@]3(O)C(=O)C(C(N)=O)=C(O)[C@@H](N(C)C)[C@@H]3[C@@H](O)[C@@H]21, the inhibition [2] is reported as “Active”.

CC(C)(C(=O)NCCSc1ccccc1Cl)S(=O)(=O)c1ccc(C(F)(F)F)cn1 was tested, and the inhibition [3] was “Active”, the Activity [4] was 32 µg/mL and the Activity [5] was 64 µg/mL.

In the case of CC(C)(Sc1ccc(C(F)(F)F)cn1)C(=O)NCCCc1ccccc1, the Activity [6] is reported as “Toxic”.

In the case of CC[C@H]1OC(=O)[C@H](C)[C@@H](O[C@H]2C[C@@](C)(OC)[C@@H](O)[C@H](C)O2)[C@H](C)[C@@H](O[C@@H]2O[C@H](C)C[C@H](N(C)C)[C@H]2O)[C@](C)(O)C[C@@H](C)CN(C)[C@H](C)[C@@H](O)[C@]1(C)O, the inhibition [7] is reported as “Active”.
